Drawing on ChEMBL document CHEMBL1212774, “In vitro activity of fosfomycin against blaKPC-containing Klebsiella pneumoniae isolates, including those nonsusceptible to tigecycline and/or colistin” (2010), this text covers Activity for 1 compound.

Common to all, as to type: functional
Assay [1] concerns Klebsiella pneumoniae. As to the kind of experiment: Antimicrobial activity against Klebsiella pneumoniae isolate KpKPC expressing multidrug-resistant blaKPC gene assessed as susceptible isolates by Etest. The method, boiled down:
(§1)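 Etest of fosfomycin MICs, with MICs rounded up to the next doubling concentration (e.g., 48 to 64 μg/ml). E. coli ATCC 25922 and P. aeruginosa ATCC 27853 included as controls. Isolates categorised as susceptible or resistant.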

In assay [2] the test system is Klebsiella pneumoniae. As to the kind of experiment: Antimicrobial activity against Klebsiella pneumoniae isolate KpKPC expressing multidrug-resistant blaKPC gene assessed as resistant isolates by Etest. The essentials:
as §1

In assay [3] the test system is Klebsiella pneumoniae. Kind of assay: Antimicrobial activity against Klebsiella pneumoniae isolate KpKPC expressing multidrug-resistant blaKPC gene assessed as susceptible isolates by disk diffusion method. The method, boiled down:
(§2)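 Fosfomycin disk diffusion with inhibition zone diameters read in mm and interpreted as susceptible, intermediate or resistant. E. coli ATCC 25922 and P. aeruginosa ATCC 27853 run as controls.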
(Agar diffusion results depend on both activity and mobility in agar.)

Assay [4] deals with Klebsiella pneumoniae. Kind of assay: Antimicrobial activity against Klebsiella pneumoniae isolate KpKPC expressing multidrug-resistant blaKPC gene assessed as resistant isolates by disk diffusion method. The essentials: as §2

Turning to `C[C@@H]1O[C@@H]1P(=O)(O)O` [FOSFOMYCIN], the Activity is on record as 61.8% in assay [1], 14.7% in assay [2], 63.2% in assay [3] and 2.9% in assay [4].
